Consider 31 molecules from ChEMBL document CHEMBL1145033, “2-Amino-3-benzoylthiophene allosteric enhancers of A1 adenosine agonist binding: new 3, 4-, and 5-modifications” (J Med Chem, 2003).

As usually defined, the EC50 is the concentration giving half of the maximal effect. A word on the inhibition: it is the percentage by which the read-out fell short of the control. Higher therefore signals a strong effect.

The structures appear in SMILES notation.

The first test concerns the target T1, Adenosine receptor A1 (Homo sapiens, UniProt P30542).
T1 sequence (P30542 whole entry): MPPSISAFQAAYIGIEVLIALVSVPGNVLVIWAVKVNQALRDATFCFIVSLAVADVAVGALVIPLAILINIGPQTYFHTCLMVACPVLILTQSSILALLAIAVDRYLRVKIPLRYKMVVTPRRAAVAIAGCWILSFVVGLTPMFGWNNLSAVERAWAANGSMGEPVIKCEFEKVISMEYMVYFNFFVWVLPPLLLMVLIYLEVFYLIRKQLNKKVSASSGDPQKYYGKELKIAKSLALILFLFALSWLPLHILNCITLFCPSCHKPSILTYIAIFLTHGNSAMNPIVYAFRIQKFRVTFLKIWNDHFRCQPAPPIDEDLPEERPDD
In words: Effective dose as dissociation of [3H]N6-cyclohexyladenosine ([3H]CHA) from CHO-K1 membrane after treatment with allosteric enhancer and (R)-PIA.
As to `Nc1sc(Br)c(-c2cccc(C(F)(F)F)c2)c1C(=O)c1ccccc1`, the EC50 amounted to 6.36 µM.

The target of the next test is T2, Adenosine receptor A1 (Homo sapiens) (UniProt P30542).
T2 sequence (whole entry): T1 sequence (P30542 whole entry)
Nature of the test: Dissociation of [3H]N6-cyclohexyladenosine ([3H]CHA) from CHO-K1 membrane expressing human adenosine A1 receptor after treatment with allosteric enhancer at 100 uM and (R)-PIA.
With `Nc1sc(Br)c(-c2ccc(-c3ccccc3)cc2)c1C(=O)c1ccccc1`, the Activity came out at 42.7%.

In the case of `Nc1sc(-c2ccccc2)c(-c2ccccc2)c1C(=O)N(Cc1ccccc1)Cc1ccccc1`, the Activity came out at 14.1%.

On to `Nc1sc(-c2ccccc2)c(-c2ccccc2)c1C(=O)c1ccc2ccccc2c1`, for which the Activity is 4.2%.

Turning to `Nc1sc(-c2ccccc2)c(-c2ccccc2)c1C(=O)c1cccc2ccccc12`, the Activity is 52.3%.

Turning to `Nc1sc(-c2ccccc2)c(-c2ccccc2)c1C(=O)c1ccc(-c2ccccc2)cc1`, the Activity came to 1.5%.

Turning to `Nc1sc(Br)c(-c2ccc3ccccc3c2)c1C(=O)c1ccccc1`, the Activity amounted to 49.7%.

In the case of `Nc1sc(-c2ccccc2)c(-c2ccc(Cl)cc2)c1C(=O)c1ccc(Cl)cc1`, the Activity was determined as 8.7%.

Consider `Nc1sc(-c2ccccc2)c(-c2ccc(Cl)cc2)c1C(=O)c1ccccc1`, for which the Activity is 5.6%.

For `Cc1ccc(-c2c(-c3ccccc3)sc(N)c2C(=O)Cc2ccccc2)cc1`, the Activity was 1.9%.

In the case of `CCOC(=O)c1c(N)sc(-c2ccccc2)c1-c1ccc(Cl)cc1`, the Activity was determined as 42.1%.

As to `Nc1sc(-c2ccccc2)c(-c2ccccc2)c1C(=O)c1cccc(Cl)c1`, the Activity is 9.4%.

With `CCOC(=O)c1c(N)sc(Br)c1-c1cccc([N+](=O)[O-])c1`, the Activity is 26%.

Turning to `Nc1sc(Br)c(-c2cccc(C(F)(F)F)c2)c1C(=O)c1ccccc1`, the Activity stood at 91%.

As for `Cc1ccc(-c2c(-c3ccccc3)sc(N)c2C(=O)c2cccc(Cl)c2)cc1`, the Activity amounted to 8.1%.

In the case of `Cc1ccc(-c2c(-c3ccccc3)sc(N)c2C(=O)c2ccc(Cl)cc2)cc1`, the Activity came out at 8.4%.

Regarding `Nc1sc(Br)c(-c2ccc([N+](=O)[O-])cc2)c1C(=O)c1ccccc1`, the Activity is 68.3%.

With `Nc1sc(-c2ccccc2)c(-c2ccccc2)c1C(=O)c1ccc(Cl)cc1`, the Activity amounted to 10.8%.

Take `Nc1sc(-c2ccccc2)c(-c2ccccc2)c1C(=O)OCc1cccc(C(F)(F)F)c1`: the Activity was 48%.

`Nc1sc(Br)c(-c2cccc([N+](=O)[O-])c2)c1C(=O)c1ccccc1`: the Activity stood at 21.8%.

For the molecule `Nc1sc(-c2ccccc2)c(-c2ccccc2)c1C(=O)OCc1ccccc1`, the Activity turned out to be 18.6%.

As for `Cc1ccc(-c2c(-c3ccccc3)sc(N)c2C(=O)c2ccc3ccccc3c2)cc1`, the Activity turned out to be 10.9%.

As for `Cc1ccc(-c2c(-c3ccccc3)sc(N)c2C(=O)OCc2cccc(C(F)(F)F)c2)cc1`, the Activity was determined as 62.6%.

With `N#Cc1ccc(-c2c(Br)sc(N)c2C(=O)c2ccccc2)cc1`, the Activity was 20.3%.

For `Nc1sc(Br)c(-c2ccc(C(F)(F)F)cc2)c1C(=O)c1ccccc1`, the Activity was found to be 80.4%.

`Cc1ccc(-c2c(-c3ccccc3)sc(N)c2C(=O)c2ccc(-c3ccccc3)cc2)cc1`: the Activity amounted to 3.6%.

On to `Nc1sc(-c2ccccc2)c(-c2ccc(Cl)cc2)c1C(=O)c1ccc(-c2ccccc2)cc1`, for which the Activity was 10.5%.

For the molecule `Nc1sc(-c2ccccc2)c(-c2ccc(Cl)cc2)c1C(=O)c1cccc2ccccc12`, the Activity was found to be 11.9%.

For `Nc1sc(-c2ccccc2)c(-c2ccccc2)c1C(=O)c1ccccc1`, the Activity amounted to 10.7%.

On to `Cc1sc(N)c(C(=O)c2cccc(C(F)(F)F)c2)c1C`, for which the Activity came out at 19%.

`Cc1ccc(-c2c(-c3ccccc3)sc(N)c2C(=O)c2ccccc2)cc1`: the Activity stood at 13.4%.

With `Nc1sc(-c2ccccc2)cc1C(=O)OCc1ccccc1`, the Activity was found to be 8%.

For another test, the target named is T2, Adenosine receptor A1 (Homo sapiens). Nature of the test: Inhibition of antagonist [3H]CPX binding to Adenosine A1 receptor membrane at 100 uM. The method, boiled down: (§1)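 Human A1AR membranes from CHO cells were incubated with 2 nM [3H]CPX and test agent (100 μM) for 90 min at room temperature. Inhibition of equilibrium antagonist binding was then measured.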
For the molecule `Cc1sc(N)c(C(=O)c2cccc(C(F)(F)F)c2)c1C`, the inhibition was determined as 85%.

Another test has the same target. Nature of the test: Inhibition of antagonist [3H]-CPX binding to Adenosine A1 receptor membrane at 100 uM. The method, boiled down:
as §1
The molecule `Nc1sc(Br)c(-c2cccc(C(F)(F)F)c2)c1C(=O)c1ccccc1` displayed an inhibition of 29%.
